What was measured:
[1] = target: T1, Prostaglandin D2 receptor 2 (Homo sapiens, UniProt Q9Y5Y4); test: Antagonist activity at human CRTH2 receptor expressed in HEK285-7 cells assessed as inhibition of beta arrestin translocation by bioluminescence resonance energy transfer assay; type: functional, cell-based
T1 sequence (Q9Y5Y4 whole entry): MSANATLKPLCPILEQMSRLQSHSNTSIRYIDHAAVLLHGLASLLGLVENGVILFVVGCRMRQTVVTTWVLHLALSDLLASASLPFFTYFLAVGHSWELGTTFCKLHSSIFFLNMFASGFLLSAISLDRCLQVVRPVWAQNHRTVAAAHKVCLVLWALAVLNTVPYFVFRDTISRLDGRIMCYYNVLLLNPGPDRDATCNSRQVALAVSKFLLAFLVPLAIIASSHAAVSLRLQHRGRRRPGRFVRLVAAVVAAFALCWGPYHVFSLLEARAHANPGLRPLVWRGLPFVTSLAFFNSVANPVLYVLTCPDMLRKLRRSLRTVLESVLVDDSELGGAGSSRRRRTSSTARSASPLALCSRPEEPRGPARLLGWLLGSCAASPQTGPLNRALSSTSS
In short: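 BRET2 readout in HEK385-7 cells transfected with CRTH2 (GFP2-β-arrestin2 acceptor, receptor-Rluc donor). Cells preincubated with antagonist 5 min with shaking, then PGD₂ added at a level eliciting about 75–80% of maximal agonist response, 5 min more. DeepBlueC coelenterazine injected; emission read 5 s later at 400 and 515 nm; signal = 515/400 ratio. IC50 derived.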

[2] = target: T2, Prostaglandin D2 receptor 2 (Homo sapiens) (UniProt Q9Y5Y4); test: Antagonist activity at human CRTH2 receptor expressed in HEK285-7 cells assessed as inhibition of beta arrestin translocation by bioluminescence resonance energy transfer assay relative to control; type: functional, cell-based
T2 sequence (whole entry): T1 sequence (Q9Y5Y4 whole entry)
In short: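 Same BRET2 β-arrestin2 translocation format in CRTH2-transfected HEK385-7 cells: 5 min antagonist preincubation, then PGD₂ at about 75–80% of maximal agonist efficacy for 5 min, DeepBlueC coelenterazine, 515/400 nm ratio. Value is antagonist efficacy expressed as percent.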

[3] = target: T1, Prostaglandin D2 receptor 2; test: Displacement of[3H]PGD2 from human CRTH2 receptor expressed in african green monkey COS7 cells; type: cell-based, COS-7
In short: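 Equilibrium competition binding against [³H]PGD₂ on stably transfected COS7 cells expressing human CRTH2. Nonspecific binding defined with […] unlabelled PGD₂. IC50 reported.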

IC50 [1] | Efficacy [2] | IC50 [3] | Structure (SMILES)
2.4 µM | > 70% | 1.9 µM | COc1ccc(-c2nc(Nc3ccccc3)sc2CC(=O)O)cc1
> 100 µM | > 70% | 0.17 µM | COc1ccccc1-c1ccccc1Cc1nc(-c2ccc(F)cc2)c(CC(=O)O)s1
3.7 µM | > 70% | 1.5 µM | O=C(O)Cc1sc(-c2ccc(F)cc2)nc1-c1ccccc1
1.3 µM | > 70% | 0.1 µM | O=C(O)Cc1sc(Nc2ccccc2)nc1-c1ccc(Cl)cc1
 | > 70% | 1.4 µM | CCc1ccc(-c2nc(-c3ccccc3OC)sc2CC(=O)O)cc1
 | > 70% | 0.46 µM | CN(C)c1ccc(-c2nc(-c3ccc(Br)cc3)c(CC(=O)O)s2)cc1
0.26 µM | 20% | 0.094 µM | O=C(O)Cc1sc(Nc2ccc3ccccc3c2)nc1-c1ccc(Oc2ccccc2)cc1
0.58 µM | > 70% | 0.088 µM | O=C(O)Cc1sc(Cc2ccc(Cl)cc2)nc1-c1ccccc1
 | > 70% | 0.35 µM | COc1ccccc1-c1nc(-c2ccc(Br)cc2)c(CC(=O)O)s1
1.9 µM | > 70% | 0.96 µM | O=C(O)Cc1sc(Nc2ccc(Cl)cc2)nc1-c1ccc(F)cc1
0.54 µM | > 70% | 0.089 µM | O=C(O)Cc1sc(Nc2ccc(F)cc2)nc1-c1ccc(Oc2ccccc2)cc1
 | > 70% | 0.21 µM | COc1ccc(-c2nc(-c3ccc(Cl)cc3)sc2CC(=O)O)cc1
0.48 µM | > 70% | 0.049 µM | COc1ccccc1Nc1nc(-c2ccc(Oc3ccccc3)cc2)c(CC(=O)O)s1
> 100 µM | > 70% | 0.16 µM | O=C(O)Cc1sc(Cc2ccccc2Oc2ccccc2)nc1-c1ccc(Cl)cc1
5 µM | > 70% | 7 µM | COc1ccc(-c2nc(-c3ccccc3)sc2CC(=O)O)cc1
0.51 µM | > 70% | 0.041 µM | O=C(O)Cc1sc(Cc2ccccc2-c2ccccc2)nc1-c1ccc(Cl)cc1
0.35 µM | > 70% | 0.084 µM | O=C(O)Cc1sc(Nc2ccccc2)nc1-c1ccc(Oc2ccccc2)cc1
> 100 µM | > 70% | 0.16 µM | O=C(O)Cc1sc(Cc2ccccc2-c2cccc(OC(F)(F)F)c2)nc1-c1ccc(F)cc1
1.1 µM | > 70% | 0.7 µM | O=C(O)Cc1sc(Nc2ccc(C(F)(F)F)cc2)nc1-c1ccc(Cl)cc1
0.63 µM | > 70% | 0.038 µM | O=C(O)Cc1sc(-c2ccccc2)nc1-c1ccc(-c2ccccc2)cc1

IC50 [1] | Efficacy [2] | IC50 [3] | Structure (SMILES)
1.7 µM | > 70% | 0.82 µM | COc1ccc(-c2nc(-c3ccccc3)c(CC(=O)O)s2)cc1
3.8 µM | > 70% | 0.33 µM | COc1ccc(Cc2nc(-c3ccccc3)c(CC(=O)O)s2)cc1OC
16 µM | > 70% | 1.2 µM | CC(C)c1ccc(Nc2nc(-c3ccc(Cl)cc3)c(CC(=O)O)s2)cc1
0.37 µM | > 70% | 0.22 µM | O=C(O)Cc1sc(Nc2ccc3ccccc3c2)nc1-c1ccc(Br)cc1
 | > 70% | 0.39 µM | COc1ccc(-c2nc(-c3ccc(Br)cc3)c(CC(=O)O)s2)cc1
 | > 70% | 0.99 µM | Cc1ccc(-c2nc(-c3ccc(Cl)cc3)sc2CC(=O)O)c(C)c1
0.19 µM | 30% | 0.17 µM | N#Cc1ccc(-c2ccccc2Cc2nc(-c3ccc(F)cc3)c(CC(=O)O)s2)cc1
0.73 µM | > 70% | 0.45 µM | COc1ccccc1Nc1nc(-c2ccc(Cl)cc2)c(CC(=O)O)s1
> 100 µM | > 70% | 0.7 µM | O=C(O)Cc1sc(Cc2ccccc2Br)nc1-c1ccc(F)cc1
0.37 µM | > 70% | 0.024 µM | O=C(O)Cc1sc(Cc2ccccc2-c2ccccc2)nc1-c1ccc(F)cc1
> 100 µM | > 70% | 0.21 µM | O=C(O)Cc1sc(Nc2ccccc2F)nc1-c1ccc(Oc2ccccc2)cc1
0.066 µM | > 70% | 0.0037 µM | O=C(O)Cc1sc(Cc2ccc(Cl)cc2)nc1-c1ccc(Oc2ccccc2)cc1
1.8 µM | > 70% | 0.25 µM | Cc1ccc(Cc2nc(-c3ccccc3)c(CC(=O)O)s2)cc1
1.2 µM | > 70% | 0.66 µM | O=C(O)Cc1sc(Nc2ccccc2)nc1-c1ccc(-c2ccccc2)cc1
1.5 µM | > 70% | 0.024 µM | O=C(O)Cc1sc(Cc2ccccc2-c2ccc3c(c2)OCO3)nc1-c1ccc(F)cc1
1.3 µM | > 70% | 0.65 µM | O=C(O)Cc1sc(Nc2ccccc2)nc1-c1ccc(F)cc1
0.18 µM | 30% | 0.14 µM | O=C(O)Cc1sc(Cc2ccccc2)nc1-c1ccc(F)cc1
0.56 µM | > 70% | 0.75 µM | Cc1ccc(Nc2nc(-c3ccc(Cl)cc3)c(CC(=O)O)s2)cc1
1.9 µM | > 70% | 0.31 µM | COc1ccccc1Nc1nc(-c2ccc(-c3ccccc3)cc2)c(CC(=O)O)s1
1.5 µM | > 70% | 0.94 µM | COc1ccc(Nc2nc(-c3ccccc3)c(CC(=O)O)s2)cc1

IC50 [1] | Efficacy [2] | IC50 [3] | Structure (SMILES)
4.1 µM | > 70% | 0.18 µM | O=C(O)Cc1sc(Cc2ccccc2)nc1-c1ccc(Cl)cc1
> 100 µM | > 70% | 0.34 µM | N#Cc1cccc(-c2ccccc2Cc2nc(-c3ccc(F)cc3)c(CC(=O)O)s2)c1
0.39 µM | > 70% | 0.04 µM | COc1cccc(-c2ccccc2Cc2nc(-c3ccc(F)cc3)c(CC(=O)O)s2)c1
0.22 µM | > 70% | 0.05 µM | O=C(O)Cc1sc(Cc2ccc(Cl)cc2)nc1-c1ccc(Cl)cc1
0.35 µM | 50% | 1.3 µM | CCc1ccc(-c2nc(-c3ccccc3)sc2CC(=O)O)cc1
0.27 µM | > 70% | 0.072 µM | COc1ccc(-c2ccccc2Cc2nc(-c3ccc(F)cc3)c(CC(=O)O)s2)cc1
2.1 µM | > 70% | 1.5 µM | COc1ccccc1Nc1nc(-c2ccc(F)cc2)c(CC(=O)O)s1
0.85 µM | > 70% | 0.36 µM | COc1ccc(-c2nc(Cc3ccc(Cl)cc3)sc2CC(=O)O)cc1
1.5 µM | > 70% | 0.35 µM | O=C(O)Cc1sc(Nc2ccccc2)nc1-c1ccccc1
0.57 µM | > 70% | 0.041 µM | O=C(O)Cc1sc(Cc2ccc3ccccc3c2)nc1-c1ccc(Cl)cc1
1.6 µM | > 70% | 0.47 µM | COc1ccc(-c2nc(-c3ccc(Oc4ccccc4)cc3)sc2CC(=O)O)cc1
0.96 µM | > 70% | 0.55 µM | O=C(O)Cc1sc(-c2ccccc2)nc1-c1ccc(Cl)cc1 [FENTIAZAC]
3.8 µM | 20% | 0.94 µM | O=C(O)Cc1sc(Nc2ccc(Cl)cc2)nc1-c1ccc(-c2ccccc2)cc1
2.5 µM | > 70% | 0.87 µM | O=C(O)Cc1sc(-c2ccccc2)nc1-c1ccccc1
1.6 µM | > 70% | 0.99 µM | O=C(O)Cc1sc(-c2ccc(Cl)cc2)nc1-c1ccccc1
3.5 µM | > 70% | 0.86 µM | O=C(O)Cc1sc(-c2ccccc2)nc1-c1ccc(F)cc1
 | > 70% | 4.1 µM | COc1ccc(-c2nc(-c3ccc(OC)cc3)c(CC(=O)O)s2)cc1
1.3 µM | > 70% | 0.093 µM | O=C(O)Cc1sc(-c2ccc(Oc3ccccc3)cc2)nc1-c1ccc(Cl)cc1
0.66 µM | > 70% | 0.16 µM | O=C(O)Cc1sc(-c2ccc(Oc3ccccc3)cc2)nc1-c1ccccc1
> 100 µM | > 70% | 0.13 µM | O=C(O)Cc1sc(Nc2ccccc2Cl)nc1-c1ccc(Oc2ccccc2)cc1

Source: ChEMBL document CHEMBL1158515, “Novel selective thiazoleacetic acids as CRTH2 antagonists developed from in silico derived hits. Part 1” (Bioorg Med Chem Lett, 2010)
